# Source: PubChem
# Only some compounds are listed: those with a hit (about 1.8% of all), similar ones and a draw of the others.
# Tn6 DDE FP = inhibitors of Tn6 peptide binding to human fibrin DD(E). inhibition, % at 8.3 µM. P02675. 370,000 compounds, 0.21% hits. Fibrin DD(E) TRITC-Tn6 fluorescence polarization displacement. AID 720509;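 active = inhibition above a per-campaign cutoff: mean of compounds within control limits plus 3 SD, cut at about 15% in these data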;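 also: 0% = median of all compound wells on the plate and 100% = blocking peptide control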
# HTRA1 inh = HTRA1 (human) protease inhibition; 340,000 compounds, 0.5% hits; Q92743; AID 504803; recombinant HTRA1, FP-rhodamine activity-based probe, fluorescence polarization; inhibition, % at 5.96 µM; in the data active = inhibition above about 36%;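 also: 0% = enzyme with DMSO and 100% = wells lacking enzyme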
# TCR CD3 inh = human TCR-CD3 binding inhibition | 360,000 compounds, 0.37% hits | AID 651800 | TAMRA-labeled TCR probe fluorescence, biochemical | inhibition, % at 9.4 µM;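 also: recombinant mutant TCR 2C K166C tagged with TAMRA read by polarization; 0% = receptor in buffer alone and 100% = receptor with positive control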
# ABHD4 inh = ABHD4 (mouse) inhibition, primary FP screen | Q8VD66 | purified mABHD4, FP-Rh probe fluorescence polarization | inhibition, % at 8.92 µM | 370,000 compounds, 0.54% hits | AID 720543;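 active = inhibition exceeding the mean over every tested compound plus 3 SD, cut at about 30% in these data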;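 also: 0% = plate median of compound wells and 100% = S159A mutant with DMSO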
#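 Test system: mABHD4 protein | Buffer or medium: HEPES pH 7.0 buffer, 150 mM NaCl, 0.01% Pluronic F-127 | Probe or stimulus: FP-Rh fluorescent activity-based probe, added after compound pre-incubation | Timing: Pre-incubation 45 min, probe exposure 60 min, at 25 °C | Technique: Fluorescence polarization, excitation 525 nm, emission 598 nm, BODIPY TMR filters | Repeats: Single well per compound (singlicate)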
# SIAE primary = blocks human sialic acid acetylesterase; SIAE FP-Rh probe binding, fluorescence polarization; inhibition, % at 9.66 µM; 370,000 compounds, 0.69% hits; AID 1053197;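 active = inhibition above a cutoff: mean of compounds within the control limits plus 3 SD of those, cut at about 17% in these data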;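 also: 0% = plate median of compound wells and 100% = probe without SIAE protein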
# Target sequence (Q9HAT2 whole entry, looked up): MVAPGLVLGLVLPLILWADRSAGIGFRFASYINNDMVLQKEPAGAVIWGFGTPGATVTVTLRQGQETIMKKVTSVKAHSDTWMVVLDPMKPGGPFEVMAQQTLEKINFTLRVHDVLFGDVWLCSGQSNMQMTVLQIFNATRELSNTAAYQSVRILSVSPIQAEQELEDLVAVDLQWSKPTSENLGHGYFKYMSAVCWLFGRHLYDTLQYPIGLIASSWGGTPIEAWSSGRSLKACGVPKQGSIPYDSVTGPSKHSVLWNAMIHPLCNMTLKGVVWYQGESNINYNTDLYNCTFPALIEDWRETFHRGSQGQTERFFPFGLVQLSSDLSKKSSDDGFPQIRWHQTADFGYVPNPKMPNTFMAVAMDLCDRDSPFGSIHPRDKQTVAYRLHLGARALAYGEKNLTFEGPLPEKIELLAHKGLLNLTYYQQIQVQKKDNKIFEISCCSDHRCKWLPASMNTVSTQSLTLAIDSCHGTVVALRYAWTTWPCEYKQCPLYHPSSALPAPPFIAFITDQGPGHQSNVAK
# Tn7 DDE FP = DD(E)-Tn7 binding inhibition, primary FP screen; AID 720508; P02675; inhibition, % at 8.3 µM; FP displacement of FITC-Tn7 peptide from fibrin DD(E); 0% = median of compound wells per plate; 370,000 compounds, 0.13% hits;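 active = inhibition above the mean of compounds falling within the control limits plus 3 SD of them, cut at about 14% in these data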;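 also: 0% = plate median of compound wells and 100% = 10 µM Aha-Tn7 peptide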
#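 Also added: labelled Tn7 tracer, 0.1 µM; Assay system: human fibrin DD(E) protein; Amount: 2 µM fibrin DD(E); Schedule: 10 min compound pre-incubation, 3 h probe incubation at room temperature; Repeats: one replicate per compound; Read-out basis: percent inhibition; Measured by: fluorescence polarization of the labelled Tn7 tracer.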
# HTRA1 inh conf = confirmation of human HTRA1 inhibitors. shares compounds with HTRA1 inh. inhibition, % at 5.96 µM. 1,600 compounds, 66% hits. recombinant HTRA1, FP-rhodamine activity-based probe, fluorescence polarization. AID 540248;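 active = mean inhibition over three repeats above a set limit taken from the earlier primary screen, cut at about 37% in these data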;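 also: 0% = HTRA1 with DMSO and 100% = wells lacking HTRA1; inhibitors block probe binding so polarization drops and inhibition rises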
# BSA probe FL = BSA probe counter-screen for TCR-CD3 inhibitors; shares compounds with TCR CD3 inh; TAMRA-labeled BSA probe fluorescence counterscreen; inhibition, % at 9.4 µM; 1,200 compounds, 10% hits; AID 652035; in the data active = inhibition above about 23%;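 also: 0% = buffer low control and 100% = reference high control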
# TCR-CD3 inh conf = confirmation of human TCR-CD3 interaction inhibitors. shares compounds with TCR CD3 inh. TAMRA-labeled TCR probe fluorescence binding assay. inhibition, % at 9.4 µM. 1,200 compounds, 48% hits
# DDE Tn6 FP ctr = DD(E)-Tn6 binding inhibition, counter-screen. shares compounds with Tn6 DDE FP. Fibrin DD(E), TRITC-Tn6 fluorescence polarization displacement; 0% = median of compound wells, not DMSO. inhibition, % at 8.3 µM. 680 compounds, 2% hits. AID 720621;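 active = inhibition above the mean of test compounds lying between the control limits plus 3 SD of those, cut at about 14% in these data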;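 also: 0% = median of compound wells and 100% = wells with Aha-Tn7 blocking peptide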
# DDE Tn6 confirm = confirmation of inhibitors of Tn6 binding to human fibrin DD(E); inhibition, % at 8.3 µM; shares compounds with Tn6 DDE FP; FP displacement of TRITC-Tn6 peptide from DD(E); 0% = per-plate median of test wells; 680 compounds, 10% hits;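 active = inhibition above the mean of compounds lying within the control limits plus 3 SD, cut at about 16% in these data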;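 also: 100% = high control wells holding a competing inhibitor peptide at 10 µM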
# ABHD4 confirm = confirmation of mouse ABHD4 inhibitors; shares compounds with ABHD4 inh; purified mABHD4, FP-Rh probe fluorescence polarization; inhibition, % at 8.92 µM; 1,800 compounds, 55% hits; AID 720658;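 active = mean inhibition across replicates above the hit cutoff set in the primary screen, cut at about 30% in these data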;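 also: 0% = wild-type ABHD4 with DMSO and 100% = catalytically dead S159A mutant with DMSO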
# The depositor's hits bear a star; . = not tested or not shown; + = active, no number. Rule as the data show it, unless noted: active = inhibition above about 19%; inactive = the rest.
SMILES,Tn6 DDE FP,HTRA1 inh,TCR CD3 inh,ABHD4 inh,SIAE primary,Tn7 DDE FP,HTRA1 inh conf,ABHD4 confirm,others
CN(Cc1cc(Cl)cc(Cl)c1O)Cc1c(O)ccc2ccccc12,-11.0,52.4*,-6.2,30.0*,5.2,-3.3,62.0*,17.9,
CCOc1ccc(C(N)=O)cc1OC,4.7,10.4,-5.3,-10.1,-5.7,4.2,.,.,
CC(=O)N1CCC(=NNC(=O)c2cc3ccccc3cc2O)CC1,-2.3,50.7*,16.6,34.5*,8.0,1.0,23.9,20.5,
COc1cc(O)c(C(C)=O)cc1OC,-3.6,4.7,-3.0,-11.5,2.8,4.0,.,.,
O=[N+]([O-])c1cc(-c2ccc(/C=N/c3nc4ccccn4c3-c3ccco3)o2)ccc1Cl,-6.5,36.7*,4.0,45.6*,16.3,3.4,45.6*,16.1,
Cc1cc2ccccc2n1CCNC(=O)c1ccc(Br)o1,17.0*,56.9*,17.9,14.7,7.9,-4.5,20.2,.,DDE Tn6 FP ctr=-3.2;DDE Tn6 confirm=12.2
COc1ccc(NC(=S)NNc2ccc(S(=O)(=O)Nc3ccccc3C(=O)O)cc2[N+](=O)[O-])cc1,2.9,73.8*,0.8,74.4*,-11.4,4.5,73.2*,95.5*,
Cc1cnc(C(=O)OCC(=O)N2CC(C)CC(C)C2)cn1 (stereo not drawn),5.2,5.0,-2.7,2.2,7.3,8.4,.,.,
CCOC(=O)c1ccc2c(c1)C1C=CCC1C(C(=O)OCC)N2 (stereo not drawn),2.7,44.0*,-2.5,35.5*,13.4,3.4,54.4*,45.0*,
O=C(N/N=C/C1CC=CCC1)c1ccc(O)cc1O (stereo not drawn),0.7,10.4,5.6,8.3,12.8,-3.5,.,.,
CCOC(=O)N1CCN(S(=O)(=O)c2ccc(C(=O)Nc3nc4ccccc4s3)cc2)CC1,-2.8,2.3,-1.2,3.4,0.1,1.5,.,.,
O=[N+]([O-])c1ccc2c([N+](=O)[O-])ccc3c2c1CC3,-0.1,53.6*,9.1,40.1*,16.5,-5.3,38.4*,90.5*,
CCCCNC(=O)c1ccc2nc(CC)c(N(C)Cc3cccs3)n2c1,0.9,.,-0.7,3.7,-1.8,3.3,.,.,
CC(=O)NNc1nc2ccccc2s1,8.7,2.5,-1.0,11.0,6.9,-4.7,.,.,
O=C1CC(Nc2ccc(N3CCOCC3)cc2)C(=O)N1Cc1ccccc1 (stereo not drawn),20.2*,49.1*,18.2,49.1*,18.4*,4.5,11.8,.,DDE Tn6 FP ctr=2.1;DDE Tn6 confirm=-0.5
COc1cccc2c1C(=O)c1c(O)c3c(c(O)c1C2=O)C[C@](O)(C(C)=O)C[C@H]3O[C@@H]1C[C@@H](N)[C@@H](O)[C@@H](C)O1,+,67.8*,163.2*,68.5*,56.5*,24.7*,72.3*,60.6*,BSA probe FL=179.4*;TCR-CD3 inh conf=147.7*
CN(C)CCCn1c(=S)[nH]c2ccccc2c1=O,-3.4,4.2,-6.9,0.1,-3.0,1.5,.,.,
Cc1ccc(S(=O)(=O)NCCc2nc3ccccc3[nH]2)cc1,3.2,-4.7,1.9,-1.2,0.8,8.7,.,.,
CC(=O)C[C@H](O)CC(=O)[C@@H]1OC(=O)CCCCCCCCc2ccccc21,5.0,-3.8,5.9,-5.3,3.1,8.1,.,.,
CC1(C)CC(NC(=O)c2ccccc2)CC(C)(C)N1,-8.2,4.5,1.2,-1.4,-0.3,-8.1,.,.,
COc1ccc(S(=O)(=O)NCc2ccc3c(c2)cc(C)n3C)cc1,50.8*,40.2*,35.0*,46.8*,18.2*,-0.1,0.3,15.3,BSA probe FL=24.7*;TCR-CD3 inh conf=27.7*;DDE Tn6 FP ctr=-3.7;DDE Tn6 confirm=-6.7
